Compounds with a hit are over-represented: about 2.5% of the library has one in this group of screens.
rCAG RNA binder = binders of r(CAG) RNA repeats, primary screen, biochemical, fluorescence | r(CAG) RNA repeat, TO-PRO-1 dye displacement fluorescence | inhibition, % at 3 µM | 1.3% of 370,000 active;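 active means inhibition above the plate cutoff, the mean of all test compounds on that plate plus 3 SD, cut at about 35% in these data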;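 further: 0% = DMSO alone and 100% = 100 µM mitoxantrone as full dye displacement; higher means more dye released from RNA so lower well fluorescence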
ABHD4 inh = ABHD4 inhibitors, primary screen, biochemical, fluorescence polarization, mouse; purified mABHD4, FP-Rh probe fluorescence polarization; (Lyso)-N-acylphosphatidylethanolamine lipase (Mus musculus), Q8VD66; 0.54% of 370,000 active; inhibition, % at 8.92 µM;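 active means inhibition exceeding the mean over every tested compound plus 3 SD, cut at about 30% in these data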;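 further: 0% = plate median of compound wells and 100% = S159A mutant with DMSO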
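Assay system: wild-type mouse ABHD4 protein; compound: single nominal dose of 8.92 µM, 0.89% DMSO final; schedule: 45 min + 60 min at 25 °C; measured by: FP readout, ex 525 nm / em 598 nm; evaluation: % inhibition of FP-Rh probe binding versus controls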
HTRA1 inhibitor = HTRA1 serine protease inhibitors, primary screen, biochemical, fluorescence polarization, HTS; 0.5% of 340,000 active; Q92743; recombinant HTRA1, FP-rhodamine activity-based probe; inhibition, % at 5.96 µM; in the data active means inhibition above about 36%;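 further: 0% = enzyme with DMSO and 100% = wells lacking enzyme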
TCR-CD3 inh = inhibitors of human TCR-CD3 interaction, primary screen, biochemical, fluorescence, TAMRA-labeled TCR probe; T-cell receptor (TCR); inhibition, % at 9.4 µM; 0.37% of 360,000 active; AID 651800, 2012; in the data active means inhibition above about 19%;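 further: recombinant mutant TCR 2C K166C tagged with TAMRA read by polarization; 0% = receptor in buffer alone and 100% = receptor with positive control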
SIAE primary = human SIAE inhibitors, primary screen, biochemical, fluorescence polarization, FP-Rh probe, 1536-well HTS; Sialate O-acetylesterase (Homo sapiens), Q9HAT2; SIAE FP-Rh probe binding; 0.69% of 370,000 active; inhibition, % at 9.66 µM; AID 1053197, 2014;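 active means inhibition above a cutoff: mean of compounds within the control limits plus 3 SD of those, cut at about 17% in these data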;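 further: 0% = plate median of compound wells and 100% = probe without SIAE protein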
Target sequence (Q9HAT2 whole entry, looked up): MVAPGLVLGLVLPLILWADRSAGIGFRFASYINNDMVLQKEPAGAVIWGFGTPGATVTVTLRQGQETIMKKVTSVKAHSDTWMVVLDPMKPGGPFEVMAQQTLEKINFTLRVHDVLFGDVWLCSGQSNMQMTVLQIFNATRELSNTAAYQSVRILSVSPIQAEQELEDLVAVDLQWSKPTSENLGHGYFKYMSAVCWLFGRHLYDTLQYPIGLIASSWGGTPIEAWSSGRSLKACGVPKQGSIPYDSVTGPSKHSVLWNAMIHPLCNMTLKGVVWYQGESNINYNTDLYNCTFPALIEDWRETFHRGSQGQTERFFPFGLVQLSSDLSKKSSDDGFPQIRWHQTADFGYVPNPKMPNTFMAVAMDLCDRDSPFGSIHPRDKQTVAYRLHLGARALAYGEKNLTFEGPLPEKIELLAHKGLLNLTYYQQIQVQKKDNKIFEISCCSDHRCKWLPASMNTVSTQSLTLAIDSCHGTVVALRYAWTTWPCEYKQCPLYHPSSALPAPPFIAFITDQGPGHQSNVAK
SIAE confirm = human SIAE inhibitors, retest, confirmation, biochemical, fluorescence polarization, FP-Rh probe, triplicate; shares compounds with SIAE primary; SIAE FP-Rh activity-based probe; inhibition, % at 9.66 µM; 13% of 2,300 active; AID 1117263, 2014;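 active means mean inhibition of the replicates above the hit cutoff set in the primary screen, cut at about 17% in these data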;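 further: 0% = SIAE with DMSO and probe and 100% = probe without SIAE; inhibitors lower polarization as more probe stays unbound to SIAE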
* hit, by the source's call.

What do the screens show for `Oc1ccc(/C=N/Nc2ncnc3nc[nH]c23)cc1`?
rCAG RNA binder: 0; ABHD4 inh: 2; HTRA1 inhibitor: 4; TCR-CD3 inh: 3; SIAE primary: 18*; SIAE confirm: -2

Results for CC(=O)Nc1ccc(NC(=O)C(C)OC(=O)COc2ccc(Nc3ccccc3)cc2)cc1 (centres undefined) ?
rCAG RNA binder: 11; ABHD4 inh: 8; HTRA1 inhibitor: 12; TCR-CD3 inh: 0; SIAE primary: 23*; SIAE confirm: 8

How did Cc1nn(CC(=O)N2CCN(S(=O)(=O)c3ccccc3)CC2)c(C)c1[N+](=O)[O-] do in these assays?
rCAG RNA binder: 1; ABHD4 inh: -1; HTRA1 inhibitor: 1; TCR-CD3 inh: 5; SIAE primary: 18*; SIAE confirm: 2

How did N=C1/C(=C/c2cccn2CCOc2ccccc2)C(=O)N=C2SC=C(c3ccccc3)N12 do in these assays?
rCAG RNA binder: 30; ABHD4 inh: -24; HTRA1 inhibitor: -53; TCR-CD3 inh: -4; SIAE primary: -3

Results for COC(=O)[C@]12C[C@H](CC(=O)N3CCSCC3)C(=O)N(CCC3=CCCCC3)C1=C[C@H](COCc1ccccc1)O[C@@H]2C ?
rCAG RNA binder: 5; ABHD4 inh: -6; TCR-CD3 inh: -2; SIAE primary: 4

How did O=C(Nc1cccc(S(=O)(=O)N2CCOCC2)c1)c1cn(-c2ccccc2)nc1-c1ccc(F)cc1 do in these assays?
rCAG RNA binder: 3; ABHD4 inh: 1; HTRA1 inhibitor: 3; TCR-CD3 inh: 0; SIAE primary: 23*; SIAE confirm: -22

What do the screens show for `COc1ccc(COC(=O)NNC(=O)c2ccccc2Cl)cc1`?
rCAG RNA binder: 0; ABHD4 inh: -1; HTRA1 inhibitor: -1; TCR-CD3 inh: 2; SIAE primary: -1

What do the screens show for `CCN(CC)CCCn1c2c(c(SCC(=O)Nc3ccccc3Cl)nc1=O)CCC2`?
rCAG RNA binder: -4; ABHD4 inh: 3; HTRA1 inhibitor: -6; TCR-CD3 inh: 3; SIAE primary: 18*; SIAE confirm: -1

How did COc1cc2[nH]c(=S)nc(NCCCOC(C)C)c2cc1OC do in these assays?
rCAG RNA binder: -3; ABHD4 inh: 3; HTRA1 inhibitor: 3; TCR-CD3 inh: -1; SIAE primary: 24*; SIAE confirm: -4

Results for N#CCc1cccnc1Sc1ccc(Cl)cc1 ?
rCAG RNA binder: -2; ABHD4 inh: -3; HTRA1 inhibitor: 0; TCR-CD3 inh: -4; SIAE primary: -5

How did Cc1[nH]c2ccccc2c1/C=N/NC(=S)NCc1ccccc1 do in these assays?
rCAG RNA binder: 30; ABHD4 inh: 19; HTRA1 inhibitor: 24; TCR-CD3 inh: -3; SIAE primary: 22*; SIAE confirm: 19*

Results for CCCc1nc2ccccc2c(C(=O)OCC(=O)NC2CC2)c1CC ?
rCAG RNA binder: -1; ABHD4 inh: -3; HTRA1 inhibitor: -5; TCR-CD3 inh: 1; SIAE primary: 25*; SIAE confirm: 4

What do the screens show for `CSc1nc2ccc(NC(=O)c3ccc(F)c(F)c3)cc2s1`?
rCAG RNA binder: 9; ABHD4 inh: -18; HTRA1 inhibitor: -19; TCR-CD3 inh: 7; SIAE primary: 0

How did COc1ccc(N2C(=O)C(=O)/C(=C(/O)c3ccc(C)cc3)C2c2cccnc2)cc1 (centres undefined) do in these assays?
rCAG RNA binder: 0; ABHD4 inh: 7; HTRA1 inhibitor: 2; TCR-CD3 inh: 1; SIAE primary: 21*; SIAE confirm: 3

What do the screens show for `C1=C(CCNc2ncnc3c2[nH]c2ccccc23)CCCC1`?
rCAG RNA binder: 8; ABHD4 inh: 25; HTRA1 inhibitor: 6; TCR-CD3 inh: 0; SIAE primary: 23*; SIAE confirm: 22*

How did Cc1[nH]c2ccccc2c1/C=N/n1cnnc1 do in these assays?
rCAG RNA binder: 2; ABHD4 inh: -6; HTRA1 inhibitor: -1; TCR-CD3 inh: 4; SIAE primary: 6

Results for COc1ccccc1CNC(=O)C1CCCN(S(C)(=O)=O)C1 (centres undefined) ?
rCAG RNA binder: -3; ABHD4 inh: 4; HTRA1 inhibitor: -3; TCR-CD3 inh: 5; SIAE primary: 23*; SIAE confirm: -1

What do the screens show for `O=c1[nH][nH]c(=O)c2c(NS(=O)(=O)c3ccccc3)cccc12`?
rCAG RNA binder: 0; ABHD4 inh: 0; HTRA1 inhibitor: -4; TCR-CD3 inh: 6; SIAE primary: -1

Screening data from PubChem.
